Assay outcomes: PubChem BioAssay, several laboratories
CYP2C9 inh: inhibitors of human CYP2C9; P11712; CYP2C9 Supersomes, luciferin-H conversion, luminescence; inhibition, % at 5 µM; actives 20% (n = 96,000); AID 777;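 active means blocking of liver enzyme CYP2C9 beyond about 50% at 5 µM, limit read from the data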
Target sequence (P11712 whole entry, looked up): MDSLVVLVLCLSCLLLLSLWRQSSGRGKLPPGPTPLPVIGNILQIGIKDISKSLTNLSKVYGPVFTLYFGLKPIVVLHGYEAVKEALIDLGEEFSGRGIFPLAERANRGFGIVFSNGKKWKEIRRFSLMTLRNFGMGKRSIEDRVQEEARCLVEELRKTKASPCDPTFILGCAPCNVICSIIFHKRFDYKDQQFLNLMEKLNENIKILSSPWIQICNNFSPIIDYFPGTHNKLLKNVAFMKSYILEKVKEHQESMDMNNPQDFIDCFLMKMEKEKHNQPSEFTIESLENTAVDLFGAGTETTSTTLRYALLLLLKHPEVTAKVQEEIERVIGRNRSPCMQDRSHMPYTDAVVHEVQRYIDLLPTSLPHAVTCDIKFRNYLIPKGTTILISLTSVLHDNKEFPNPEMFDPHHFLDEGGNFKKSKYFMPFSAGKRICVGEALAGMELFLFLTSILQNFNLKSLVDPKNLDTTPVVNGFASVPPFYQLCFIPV
HIV Rev-RRE inh: disrupts HIV-1 Rev binding to RRE RNA; actives 0.79% (n = 97,000); P05866; Rev peptide-RRE RNA binding, FRET; inhibition, % at 8 µM;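 active means inhibition above the screen-wide mean plus 3 SD, cut at about 35% in these data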;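 further: 0% = median DMSO wells and 100% = median Neomycin B control wells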
Target sequence (P05866 whole entry, looked up): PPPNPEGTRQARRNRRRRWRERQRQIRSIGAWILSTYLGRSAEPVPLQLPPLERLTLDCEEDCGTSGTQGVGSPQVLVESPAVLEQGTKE
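assay system = Cy5-tagged RRE RNA duplex with fluorescein-tagged Rev peptide | incubation = 5 + 15 min at 25 °C | also added = labelled Rev peptide | measure = % inhibition of FRET ratio versus controls | benchmarks = DMSO wells as 0% and neomycin B wells as 100% inhibition | measured by = FRET fluorescence readout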
CYP2C9 activ: increases human cytochrome P450 2C9 activity; actives 1.4% (n = 96,000); recombinant CYP2C9, luciferin-H conversion, luminescence; active compounds read high; factor 1 = untreated enzyme, 0 = blocked; P11712; activation factor at 5 µM;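 active means activation factor of 2 or more for CYP2C9 at a 5 µM dose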;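 further: 0 = sulfaphenazole-blocked wells and 1 = vehicle-only wells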
Cav3 T inh: inhibitors of human Cav3.2 T-type calcium channel; O95180; Cav3.2-expressing cells, Fluo-4 calcium fluorescence FDSS; active compounds read low; B-score at 10 µM; actives 4% (n = 100,000); AID 449739;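 active means single-dose well whose peak fluorescence ratio is a statistical outlier from its plate by either plate-standardised score or position-corrected B-score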
CYP2C19 act: increases human CYP2C19 enzyme activity; P33261; recombinant CYP2C19, luciferin-H EGE luminescence; active compounds read high; 0 = fully inhibited enzyme, 1 = untreated enzyme; activation factor at 5 µM; 96,000 tested, under 10 active; AID 1025;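 active means activation factor of at least 2 at 5 µM in the primary screen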;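 further: 0 = wells with 2.5 mM tranylcypromine and 1 = vehicle-only wells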
CYP2C19 inh: inhibitors of human CYP2C19. P33261. CYP2C19 Supersomes, luciferin-H EGE luminescence, 30 min. inhibition, % at 5 µM. actives 21% (n = 96,000);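 active means CYP2C19 inhibition above a set limit at 5 µM in the primary screen, cut at about 50% in these data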;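 further: plate controls were negative control wells for no effect and 2.5 mM tranylcypromine positive control for full effect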
* hit, by the source's call; nt = not tested or not shown; [ ] = another dose, or the depositor's remark. This is a sample that favours compounds with a hit; in the whole collection about 27% have one here.

SMILES	CYP2C9 inh	HIV Rev-RRE inh	CYP2C9 activ	Cav3 T inh	CYP2C19 act	CYP2C19 inh
O=Nc1c(O)n(Cc2ccc(Cl)cc2)c2ccccc12	90*	13	0.1	-0.44	0.2	84*
COC(=O)C(NC(=O)c1ccccc1C)(Nc1ncc(S(=O)(=O)c2ccc([N+](=O)[O-])cc2)s1)C(F)(F)F (configuration not stated)	60*	10	0.4	-7.8*	0.6	43
Clc1ccccc1CSc1ncccn1	-34	1	1.3	-0.0025	0.5	53*
Cc1cc2cc(CCNC(=O)c3c(-c4ccccc4Cl)noc3C)c(=O)[nH]c2cc1C	47	nt	0.5	-3.7*	0.9	13
COc1ccc(OC)c(CCNC(=O)CS(=O)(=O)Cc2nc(-c3ccc(C)cc3)oc2C)c1	66*	5	0.3	-5.9*	0.5	54*
Cc1nc2scc(-c3cccs3)c2c(=O)n1-n1cccc1	58*	3	0.4	-3	0.5	53*
CSc1ccc(C2Nc3ccccc3-c3cc(C)nn32)cc1 (configuration not stated)	38	10	0.6	-2.6	0.5	50*
CCCc1nnc(SCc2ccc(OC)cc2)n1N	14	5	0.9	0.16	0.5	51*
CCOC(=O)N1CCC(N2Cc3cccc(C(=O)NCC4CCN(CC(C)C)C4)c3C2=O)CC1 (configuration not stated)	96*	9	0	0.7	0.1	86*
O=C(COc1ccc(S(=O)(=O)N2CCCC2)cc1)NCCC1=CCCCC1	86*	9	0.1	0.071	0.6	43
COC(=O)c1cccc(NC(=O)CCCOc2cccc(C)c2)c1	58*	11	0.4	-2.3	0.2	76*
COc1cccc(CNC(=O)C2CCN(S(=O)(=O)c3cnc[nH]3)CC2)c1	76*	nt	0.2	0.16	0.7	29
O=C(O)CCC(=O)Nc1ccc(S(=O)(=O)N2CCCC2)cc1	24	nt	0.8	-0.66	0.5	50*
COc1ccc(-c2nn(C)c(=O)c3ccccc23)cc1NC(=O)Cn1nc(C)c2ccccc2c1=O	58*	-3	0.4	0.51	0.7	30
CCOC(=O)c1sc2cc([N+](=O)[O-])cc(SCC(C)C)c2c1N	17	62*	0.8	-1.4	1.1	-7
COc1cccc(C(=O)NCc2nnc(SCC(=O)Nc3nccs3)n2-c2cccc(C)c2)c1	nt	8	nt	-1.5	nt	nt
COCC(=O)Nc1nnc(SCC(=O)NCc2cccs2)s1	-5	4	1.1	-0.04	0.9	6
CN(C)c1ccc(N=Cc2nc(-c3ccccc3)oc2O)cc1	31	69*[fluorescence artefact?]	0.7	nt	0.5	50*
CC(c1ccccc1)C1CC(=O)N(CC(=O)O)C1=O (configuration not stated)	6	9	0.9	-0.76	1	-1
O=C(CN1CC(c2ccccc2)CC1=O)OCc1ccccc1F (configuration not stated)	56*	3	0.4	-1	0.1	88*
CCOC(=O)Cn1c(N2CCOCC2)nc2c1c(=O)[nH]c(=O)n2C	-7	7	1.1	1.3	1	4
COc1ccc(OC)c(S(=O)(=O)N2CCCc3ccccc32)c1	-68	7	1.7	-2.7	0.2	84*
C[C@H](NC(=O)OCc1ccccc1)c1nnc([C@H](Cc2ccccc2)NC(=O)OC(C)(C)C)o1	nt	nt	nt	-2.7	nt	nt
CC1CCN(C(=O)CCCOc2ccc(Cl)cc2)CC1	nt	4	nt	-2.1	nt	nt
COc1ccccc1CNc1nc2ccccc2n1CCN1CCCCC1	5	2	1	-1.2	1	4
SMILES	CYP2C9 inh	HIV Rev-RRE inh	CYP2C9 activ	Cav3 T inh	CYP2C19 act	CYP2C19 inh
CSCc1cc(N2CCOCC2)nc(SCc2ccc(Cl)c(Cl)c2)n1	49	9	0.5	-3.7	0.5	53*
O=C(Nc1ncc2c(n1)CC(c1ccco1)CC2=O)c1ccccc1 (configuration not stated)	15	-2	0.8	-0.23	1	1
CCC(C)(C)n1nnnc1C(CC(C)C)N1CCC(C(N)=O)CC1 (configuration not stated)	17	nt	0.8	-0.0022	1	-2
Cc1ccc2cc(CN(CC3CCCO3)C(=O)C(C)C)c(=O)[nH]c2c1 (configuration not stated)	nt	-1	nt	1.2	nt	nt
CC/C(C)=N\N=C\c1c(O)n(CC)c2cc(C3=NNC(=O)CC3)ccc12	nt	16	nt	0.57	nt	nt
COc1ccc(N2CCN(c3nc(Cl)nc(N4CCOCC4)n3)CC2)cc1	nt	1	nt	-3.2	nt	nt
Cc1cccc(OCC(=O)OCC(=O)c2c(N)n(C)c(=O)n(C)c2=O)c1C	-7	13	1.1	0.31	1.1	-6
Cc1ccc(CN2C(=O)CCC2C(=O)NCCN(CC(C)C)CC(C)C)cc1 (configuration not stated)	27	1	0.7	0.15	0.9	8
Cc1cc(C(=O)OCC(=O)c2c(N)n(C)c(=O)n(C)c2=O)c(C)n1-c1ccccc1	36	-1	0.6	1.3	0.9	14
CCCNC(=O)c1cc(OC)c(OC)cc1[N+](=O)[O-]	-23	6	1.2	0.77	1.1	-14
COCCNC(=O)c1c(NC(=O)c2nc(SC)ncc2Cl)sc2c1CCCC2	-1	4	1	0.072	1.1	-6
COCCNC(=O)C(C)N(c1ccc(OC)cc1)S(C)(=O)=O (configuration not stated)	-29	6	1.3	-0.42	0.8	23
COc1ccc(CNc2nc3ccccc3n2Cc2ccccc2)cc1OC	66*	11	0.3	-5.4*	0.5	53*
CN(C)S(=O)(=O)N1CCN(S(=O)(=O)N(C)C)CC1	-4	8	1	-0.18	0.9	7
Cc1ccc(-c2nnc(CSc3nc4cc5c(cc4cc3C)OCO5)o2)cc1	65*	15	0.4	-2.2	0.7	32
O=C(Nc1ccccc1F)N(CCCN1CCOCC1)Cc1cc2cc3c(cc2[nH]c1=O)OCCO3	52*	14	0.5	0.43	0.1	90*
